Laboratory results from ChEMBL document CHEMBL2034927, “Design, synthesis, anti-HIV evaluation and molecular modeling of piperidine-linked amino-triazine derivatives as potent non-nucleoside reverse transcriptase inhibitors” (Bioorg Med Chem, 2012).

Columns and labels:
[1] = Cytotoxicity against human MT4 cells after 5 days by MTT assay; format: cell-based
Procedure, shortened: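 MT-4 cells at 6 × 10⁵ cells/mL were mock-infected with culture medium and exposed to serial fivefold dilutions of compound. After 5 days, viability was measured by MTT reduction at 540 and 690 nm, using the median OD of three wells. CC50 is the concentration reducing OD540 of the mock-infected control by 50%.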

[2] = tested on: Human immunodeficiency virus 1; assay: Antiviral activity against HIV1 3B infected in human MT4 cells assessed as inhibition of virus-induced cytopathic effect after 5 days by MTT assay; format: functional, organism-based; details: Human immunodeficiency virus 1, 3B, MT4, 120 h
Procedure, shortened: (§1)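 MT-4 cells spun 5 min at 1000 rpm, resuspended at 6 × 10⁵ cells/mL, then infected with HIV-1 IIIB or HIV-2 ROD at 100–300 CCID50. Test compounds were added as serial fivefold dilutions. After 5 days, viability was read by MTT reduction at 540 and 690 nm, using the median OD of three wells. EC50 is the concentration giving 50% protection against virus-induced cytotoxicity.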

[3] = tested on: Human immunodeficiency virus 1; assay: Antiviral activity against HIV1 RES056 harboring reverse transcriptase K103N/Y181C mutant infected in human MT4 cells assessed as inhibition of virus-induced cytopathic effect after 5 days by MTT assay; format: functional, organism-based; details: Human immunodeficiency virus 1, RES056, MT4, 120 h
Procedure, shortened: (§2)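 MT-4 cells at 6 × 10⁵ cells/mL were infected with the double mutant HIV-1 RES056 (K103N+Y181C), with serial fivefold compound dilutions. After 5 days, viability was read by MTT at 540 and 690 nm, using the median OD of three wells. EC50 is 50% protection against virus-induced cytotoxicity, and CC50 is a 50% drop in OD540 of mock-infected cells. Fold resistance is the RES056 EC50 divided by the IIIB EC50.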

[4] = Selectivity index, ratio of CC50 for human MT4 cells to EC50 for wild type HIV1 3B; format: toxicity, cell-based; details: read-out: Ratio CC50/EC50
Procedure, shortened: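 HIV-1 IIIB stock at 100–300 CCID50 was added to MT-4 cells at 6 × 10⁵ cells/mL, with serial fivefold compound dilutions and mock-infected wells run in parallel. Viability was read by MTT at 540 and 690 nm after 5 days, using the median OD of three wells. EC50 is 50% protection from HIV-induced cytotoxicity, and CC50 is a 50% reduction of mock-infected OD540. SI is CC50/EC50.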

[5] = tested on: Human immunodeficiency virus 2; assay: Antiviral activity against HIV2 ROD infected in human MT4 cells assessed as inhibition of virus-induced cytopathic effect after 5 days by MTT assay; format: functional, organism-based; details: Human immunodeficiency virus 2, ISOLATE ROD, MT4, 120 h; procedure, shortened: as §1
[6] = Selectivity index, ratio of CC50 for human MT4 cells to EC50 for HIV1 RES056 harboring reverse transcriptase K103N/Y181C RT mutant; format: toxicity, cell-based; details: read-out: Ratio CC50/EC50
[7] = tested on: Human immunodeficiency virus 1; assay: Fold resistance, ratio of EC50 for HIV1 RES056 harboring reverse transcriptase K103N/Y181C RT mutant to EC50 for wild type HIV1 3B; format: functional; procedure, shortened: as §2

Row | SMILES | CC50 at 120 h [1] | EC50 [2] | EC50 [3] | selectivity ratio [4] | EC50 [5] | selectivity ratio [6] | Ratio EC50 [7]
1 | Cc1cc(C)c(Nc2nc(N)nc(NC3CCN(Cc4ccc(C#N)cc4)CC3)n2)c(C)c1 | 3.26 µM | 0.00566 µM | > 3.26 µM | 576 | > 3.26 µM | < 1 | >575.8
2 | Cc1cc(C)c(Nc2nc(N)nc(NC3CCN(Cc4ccncc4)CC3)n2)c(C)c1 | 20.1 µM | 0.0049 µM | 0.97 µM | 4110 | > 20.1 µM | 21 | 198.8
3 | CCOC(=O)c1ccc(CN2CCC(Nc3nc(N)nc(Nc4c(C)cc(C)cc4C)n3)CC2)cc1 | 5.91 µM | 0.0116 µM | > 5.91 µM | 512 | > 5.91 µM | < 1 | >511.6
4 | Cc1cc(C)c(Nc2nc(N)nc(NC3CCN(Cc4ccc(C(N)=O)cc4)CC3)n2)c(C)c1 | 74.4 µM | 0.0204 µM | 3.33 µM | 3640 | > 74.4 µM | 22 | 162.8
5 | Cc1cc(C)c(Nc2nc(N)nc(NC3CCN(Cc4ccc(S(N)(=O)=O)cc4)CC3)n2)c(C)c1 | 19.9 µM | 0.00575 µM | 0.61 µM | 3450 | > 19.9 µM | 32 | 105.7
6 | Cc1cc(C)c(Nc2nc(N)nc(NC3CCN(Cc4ccc(S(C)(=O)=O)cc4)CC3)n2)c(C)c1 | 5.06 µM | 0.00555 µM | 4.92 µM | 911 | > 5.06 µM | 1 | 887.5
7 | Cc1cc(C)c(Nc2nc(N)nc(NC3CCN(Cc4ccccc4)CC3)n2)c(C)c1 | 23.6 µM | 0.0103 µM | 4.93 µM | 2300 | > 23.6 µM | 5 | 481.3
8 | Cc1cc(C)c(Nc2nc(N)nc(NC3CCN(Cc4ccc([N+](=O)[O-])cc4)CC3)n2)c(C)c1 | 3.46 µM | 0.00787 µM | > 3.46 µM | 439 | > 3.46 µM | < 1 | >439.1
9 | CNc1nc(Nc2c(C)cc(C)cc2C)nc(NC2CCN(Cc3ccncc3)CC2)n1 | 25.8 µM | 0.00725 µM | 0.55 µM | 3560 | > 25.8 µM | 47 | 76.4
10 | CCOC(=O)c1ccc(CN2CCC(Nc3nc(NC)nc(Nc4c(C)cc(C)cc4C)n3)CC2)cc1 | 4.95 µM | 0.0167 µM | > 4.95 µM | 297 | > 4.95 µM | < 1 | >297
11 | CNc1nc(Nc2c(C)cc(C)cc2C)nc(NC2CCN(Cc3ccc(C(N)=O)cc3)CC2)n1 | 27.4 µM | 0.00461 µM | 0.56 µM | 5940 | > 27.4 µM | 49 | 121.6
12 | CNc1nc(Nc2c(C)cc(C)cc2C)nc(NC2CCN(Cc3ccc(S(N)(=O)=O)cc3)CC2)n1 | 14.8 µM | 0.00699 µM | 0.51 µM | 2120 | > 14.8 µM | 29 | 72.7
13 | CNc1nc(Nc2c(C)cc(C)cc2C)nc(NC2CCN(Cc3ccc(S(C)(=O)=O)cc3)CC2)n1 | 9.64 µM | 0.00606 µM | 3.33 µM | 1590 | > 9.64 µM | 3 | 549.8
14 | COc1nc(Nc2c(C)cc(C)cc2C)nc(NC2CCN(Cc3ccncc3)CC2)n1 | 30.9 µM | 0.0133 µM | 1.48 µM | 2320 | > 30.9 µM | 21 | 111.1
15 | CCOC(=O)c1ccc(CN2CCC(Nc3nc(Nc4c(C)cc(C)cc4C)nc(OC)n3)CC2)cc1 | 8.48 µM | 0.0147 µM | > 8.48 µM | 577 | > 8.48 µM | < 1 | >576.6
16 | COc1nc(Nc2c(C)cc(C)cc2C)nc(NC2CCN(Cc3ccc(C(N)=O)cc3)CC2)n1 | 33.4 µM | 0.00864 µM | 1.11 µM | 3870 | > 33.4 µM | 30 | 128.3
17 | COc1nc(Nc2c(C)cc(C)cc2C)nc(NC2CCN(Cc3ccc(S(N)(=O)=O)cc3)CC2)n1 | 19.6 µM | 0.0106 µM | 0.94 µM | 1850 | > 19.6 µM | 21 | 88.2
18 | COc1nc(Nc2c(C)cc(C)cc2C)nc(NC2CCN(Cc3ccc(S(C)(=O)=O)cc3)CC2)n1 | 13.5 µM | 0.0119 µM | ≥ 1.59 µM | 1130 | > 13.5 µM | ≤ 8 | >=133.3
19 | CC(C)Nc1cccnc1N1CCN(C(=O)c2cc3cc(NS(C)(=O)=O)ccc3[nH]2)CC1.CS(=O)(=O)O [DELAVIRDINE MESYLATE] | > 36.2 µM | 0.035 µM | > 36.2 µM | > 1030 |  | ≥ 1 | >1033.6
20 | O=C1Nc2ccc(Cl)cc2[C@@](C#CC2CC2)(C(F)(F)F)O1 [EFAVIRENZ] | > 6.34 µM | 0.00657 µM | 0.55 µM | > 964 |  | > 12 | 83.6
21 | Cc1cc(C#N)cc(C)c1Oc1nc(Nc2ccc(C#N)cc2)nc(N)c1Br [ETRAVIRINE] |  |  |  |  |  | 817 | 15.5
22 | Cc1ccnc2c1NC(=O)c1cccnc1N2C1CC1 [NEVIRAPINE] | > 15 µM |  | > 15 µM | > 75 |  | ≥ 1 | >75
23 | Nc1ccn([C@H]2CC[C@@H](CO)O2)c(=O)n1 [ZALCITABINE] | > 94.7 µM | 1.39 µM |  | > 68 | 1.67 µM |  | 
24 | Cc1cn([C@H]2C[C@H](N=[N+]=[N-])[C@@H](CO)O2)c(=O)[nH]c1=O [ZIDOVUDINE] | ≥ 49.8 µM |  | 0.01 µM | ≥ 8300 | 0.007 µM | ≥ 4400 | 1.9
